In ChEMBL document CHEMBL2331494, “First synthesis and biological evaluation of indeno[2,1-e]pyrazolo[3,4-b]pyrazin-5-one and related derivatives” (2013):
Values after ≈ are worked out from the molar mass of the structure shown.

Columns and labels:
Format in all cases: functional
Geotrichum candidum = experiment: Antifungal activity against Geotrichum candidum AUMC 226 assessed as diameter of growth inhibition zone at 20 mg/ml at 28 degC after 7 days; settings: AUMC 226, 168 h, read-out: DIZ
Procedure, shortened: (§1)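 Inocula: each fungus grown 7 days in Sabouraud's dextrose broth (30 ml per flask). Plates were 10 cm Petri dishes with 1 ml microbial suspension and 15 ml Sabouraud's dextrose agar each. Compound solutions were applied and the diameter of the growth inhibition zone was recorded.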

[1] = test system: Scopulariopsis brevicaulis; experiment: Antifungal activity against Scopulariopsis brevicaulis AUMC 729 assessed as diameter of growth inhibition zone at 20 mg/ml at 28 degC after 7 days; settings: AUMC 729, 168 h, read-out: DIZ; procedure, shortened: as §1
Fusarium oxysporum = experiment: Antifungal activity against Fusarium oxysporum AUMC 5119 assessed as diameter of growth inhibition zone at 20 mg/ml at 28 degC after 7 days; settings: AUMC 5119, 168 h, read-out: DIZ; procedure, shortened: as §1
Aspergillus flavus [2] = experiment: Antifungal activity against Aspergillus flavus AUMC 1276 assessed as diameter of growth inhibition zone at 20 mg/ml at 28 degC after 7 days; settings: AUMC 1276, 168 h, read-out: DIZ; procedure, shortened: as §1
Trichophyton rubrum [3] = experiment: Antifungal activity against Trichophyton rubrum AUMC 1804 assessed as diameter of growth inhibition zone at 20 mg/ml at 28 degC after 7 days; settings: AUMC 1804, 168 h, read-out: DIZ; procedure, shortened: as §1
Candida albicans = experiment: Antifungal activity against Candida albicans AUMC 418 assessed as diameter of growth inhibition zone at 20 mg/ml at 28 degC after 7 days; settings: AUMC 418, 168 h, read-out: DIZ; procedure, shortened: as §1
Micrococcus luteus = experiment: Antibacterial activity against Micrococcus luteus AUMC B-112 assessed as diameter of growth inhibition zone at 20 mg/ml at 28 degC after 48 hrs; settings: AUMC B-112, 48 h, read-out: DIZ
Procedure, shortened: (§2)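 Inocula: each bacterial strain grown 48 h in nutrient broth (30 ml per flask). For the assay, 1 ml microbial suspension and 15 ml nutrient agar were poured into each 10 cm Petri plate, compound solutions were applied, and the diameter of the inhibition zone was read.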

Serratia marcescens = experiment: Antibacterial activity against Serratia marcescens AUMC B-55 assessed as diameter of growth inhibition zone at 20 mg/ml at 28 degC after 48 hrs; settings: AUMC B-55, 48 h, read-out: DIZ; procedure, shortened: as §2
Pseudomonas aeruginosa = experiment: Antibacterial activity against Pseudomonas aeruginosa AUMC B-73 g assessed as diameter of growth inhibition zone at 20 mg/ml at 28 degC after 48 hrs; settings: read-out: DIZ; procedure, shortened: as §2
Escherichia coli = experiment: Antibacterial activity against Escherichia coli AUMC B-53 assessed as diameter of growth inhibition zone at 20 mg/ml at 28 degC after 48 hrs; settings: AUMC B-53, 48 h, read-out: DIZ; procedure, shortened: as §2
Bacillus cereus = experiment: Antibacterial activity against Bacillus cereus AUMC B-52 assessed as diameter of growth inhibition zone at 20 mg/ml at 28 degC after 48 hrs; settings: AUMC B-52, 48 h, read-out: DIZ; procedure, shortened: as §2
Staphylococcus aureus = experiment: Antibacterial activity against Staphylococcus aureus AUMC B-54 assessed as diameter of growth inhibition zone at 20 mg/ml at 28 degC after 48 hrs; settings: AUMC B-54, 48 h, read-out: DIZ; procedure, shortened: as §2
Aspergillus flavus [4] = experiment: Antifungal activity against Aspergillus flavus AUMC 3214 assessed as growth inhibition at 28 degC after 7 days; settings: for MIC: Aspergillus flavus, AUMC 3214, 168 h
Trichophyton rubrum [5] = experiment: Antifungal activity against Trichophyton rubrum AUMC 1804 assessed as growth inhibition at 28 degC after 7 days; settings: for MIC: Trichophyton rubrum, AUMC 1804, 168 h

**Q.** Which zone of inhibition at 20000 µg/mL (Geotrichum candidum) does the source give for `Cc1nn(-c2ccccc2)c2nc3c(nc12)/C(=N\O)c1ccccc1-3` here?
**A.** 0 mm

**Q.** What about the zone of inhibition at 20000 µg/mL [1] of the same compound?
**A.** 0 mm

**Q.** What about the zone of inhibition at 20000 µg/mL (Fusarium oxysporum) of the same compound?
**A.** 0 mm

**Q.** And the zone of inhibition at 20000 µg/mL (Aspergillus flavus [2])?
**A.** 0 mm

**Q.** And the zone of inhibition at 20000 µg/mL (Trichophyton rubrum [3])?
**A.** 0 mm

**Q.** What about the zone of inhibition at 20000 µg/mL (Candida albicans) of the same compound?
**A.** 0 mm

**Q.** And the zone of inhibition at 20000 µg/mL (Micrococcus luteus)?
**A.** 0 mm

**Q.** What about the zone of inhibition at 20000 µg/mL (Serratia marcescens) of the same compound?
**A.** 0 mm

**Q.** And the zone of inhibition at 20000 µg/mL (Pseudomonas aeruginosa)?
**A.** 8 mm

**Q.** What about the zone of inhibition at 20000 µg/mL (Escherichia coli) of the same compound?
**A.** 0 mm

**Q.** What about the zone of inhibition at 20000 µg/mL (Bacillus cereus) of the same compound?
**A.** 0 mm

**Q.** What about the zone of inhibition at 20000 µg/mL (Staphylococcus aureus) of the same compound?
**A.** 8 mm

**Q.** For `Clc1ccccc1C(c1ccccc1)(c1ccccc1)n1ccnc1` [CLOTRIMAZOLE], which “diameter of the inhibition zone (DIZ)” value (Aspergillus flavus [4]) is on record?
**A.** 15 mm

**Q.** And the MIC (Aspergillus flavus [4])?
**A.** 150 µg/mL (≈ 435 µM)

**Q.** And the “diameter of the inhibition zone (DIZ)” value (Trichophyton rubrum [5])?
**A.** 35 mm

**Q.** What about the MIC (Trichophyton rubrum [5]) of the same compound?
**A.** 80 µg/mL (≈ 232 µM)

**Q.** And the zone of inhibition at 20000 µg/mL (Geotrichum candidum)?
**A.** 26 mm

**Q.** What about the zone of inhibition at 20000 µg/mL [1] of the same compound?
**A.** 28 mm

**Q.** What about the zone of inhibition at 20000 µg/mL (Fusarium oxysporum) of the same compound?
**A.** 20 mm

**Q.** What about the zone of inhibition at 20000 µg/mL (Aspergillus flavus [2]) of the same compound?
**A.** 44 mm

**Q.** What about the zone of inhibition at 20000 µg/mL (Trichophyton rubrum [3]) of the same compound?
**A.** 36 mm

**Q.** What about the zone of inhibition at 20000 µg/mL (Candida albicans) of the same compound?
**A.** 24 mm

**Q.** Which results are given for `Cc1nn(-c2ccccc2)c2nc3c(nc12)/C(=N\NC(N)=S)c1ccccc1-3`?
**A.** diameter of the inhibition zone (DIZ) (Aspergillus flavus [4]): 14 mm; MIC (Aspergillus flavus [4]): 2500 µg/mL (≈ 6490 µM); diameter of the inhibition zone (DIZ) (Trichophyton rubrum [5]): 14 mm; MIC (Trichophyton rubrum [5]): 300 µg/mL (≈ 778 µM); zone of inhibition at 20000 µg/mL (Geotrichum candidum): 17 mm; zone of inhibition at 20000 µg/mL [1]: 0 mm; zone of inhibition at 20000 µg/mL (Fusarium oxysporum): 0 mm; zone of inhibition at 20000 µg/mL (Aspergillus flavus [2]): 16 mm; zone of inhibition at 20000 µg/mL (Trichophyton rubrum [3]): 30 mm; zone of inhibition at 20000 µg/mL (Candida albicans): 0 mm; zone of inhibition at 20000 µg/mL (Micrococcus luteus): 0 mm; zone of inhibition at 20000 µg/mL (Serratia marcescens): 0 mm; zone of inhibition at 20000 µg/mL (Pseudomonas aeruginosa): 0 mm; zone of inhibition at 20000 µg/mL (Escherichia coli): 0 mm; zone of inhibition at 20000 µg/mL (Bacillus cereus): 0 mm; zone of inhibition at 20000 µg/mL (Staphylococcus aureus): 8 mm

**Q.** `Cc1nn(-c2ccccc2)c2nc3c(nc12)/C(=C/c1ccccc1Cl)c1ccccc1-3` was tested. Which “diameter of the inhibition zone (DIZ)” value (Aspergillus flavus [4]) did it give?
**A.** 9 mm

**Q.** What about the MIC (Aspergillus flavus [4]) of the same compound?
**A.** 20000 µg/mL (≈ 47500 µM)

**Q.** What about the “diameter of the inhibition zone (DIZ)” value (Trichophyton rubrum [5]) of the same compound?
**A.** 10 mm

**Q.** And the MIC (Trichophyton rubrum [5])?
**A.** 600 µg/mL (≈ 1430 µM)

**Q.** And the zone of inhibition at 20000 µg/mL (Geotrichum candidum)?
**A.** 0 mm

**Q.** And the zone of inhibition at 20000 µg/mL [1]?
**A.** 0 mm

**Q.** What about the zone of inhibition at 20000 µg/mL (Fusarium oxysporum) of the same compound?
**A.** 0 mm

**Q.** What about the zone of inhibition at 20000 µg/mL (Aspergillus flavus [2]) of the same compound?
**A.** 9 mm

**Q.** What about the zone of inhibition at 20000 µg/mL (Trichophyton rubrum [3]) of the same compound?
**A.** 26 mm

**Q.** What about the zone of inhibition at 20000 µg/mL (Candida albicans) of the same compound?
**A.** 0 mm

**Q.** And the zone of inhibition at 20000 µg/mL (Micrococcus luteus)?
**A.** 0 mm

**Q.** What about the zone of inhibition at 20000 µg/mL (Serratia marcescens) of the same compound?
**A.** 0 mm

**Q.** What about the zone of inhibition at 20000 µg/mL (Pseudomonas aeruginosa) of the same compound?
**A.** 8 mm

**Q.** And the zone of inhibition at 20000 µg/mL (Escherichia coli)?
**A.** 8 mm

**Q.** What about the zone of inhibition at 20000 µg/mL (Bacillus cereus) of the same compound?
**A.** 0 mm

**Q.** And the zone of inhibition at 20000 µg/mL (Staphylococcus aureus)?
**A.** 10 mm

**Q.** What does the source list for `Cc1nn(-c2ccccc2)c2nc3c(nc12)/C(=N/N=C1/NC(=O)CS1)c1ccccc1-3`?
**A.** diameter of the inhibition zone (DIZ) (Aspergillus flavus [4]): 10 mm; MIC (Aspergillus flavus [4]): 5000 µg/mL (≈ 11800 µM); diameter of the inhibition zone (DIZ) (Trichophyton rubrum [5]): 12 mm; MIC (Trichophyton rubrum [5]): 600 µg/mL (≈ 1410 µM); zone of inhibition at 20000 µg/mL (Geotrichum candidum): 10 mm; zone of inhibition at 20000 µg/mL [1]: 0 mm; zone of inhibition at 20000 µg/mL (Fusarium oxysporum): 0 mm; zone of inhibition at 20000 µg/mL (Aspergillus flavus [2]): 12 mm; zone of inhibition at 20000 µg/mL (Trichophyton rubrum [3]): 26 mm; zone of inhibition at 20000 µg/mL (Candida albicans): 0 mm; zone of inhibition at 20000 µg/mL (Micrococcus luteus): 0 mm; zone of inhibition at 20000 µg/mL (Serratia marcescens): 0 mm; zone of inhibition at 20000 µg/mL (Pseudomonas aeruginosa): 8 mm; zone of inhibition at 20000 µg/mL (Escherichia coli): 8 mm; zone of inhibition at 20000 µg/mL (Bacillus cereus): 0 mm; zone of inhibition at 20000 µg/mL (Staphylococcus aureus): 10 mm

**Q.** For `Cc1nn(-c2ccccc2)c2nc3c(nc12)/C(=N/N=c1/[nH]c(-c2ccccc2)cs1)c1ccccc1-3`, which “diameter of the inhibition zone (DIZ)” value (Aspergillus flavus [4]) is on record?
**A.** 12 mm

**Q.** And the MIC (Aspergillus flavus [4])?
**A.** 2500 µg/mL (≈ 5150 µM)

**Q.** And the “diameter of the inhibition zone (DIZ)” value (Trichophyton rubrum [5])?
**A.** 14 mm

**Q.** And the MIC (Trichophyton rubrum [5])?
**A.** 300 µg/mL (≈ 618 µM)

**Q.** What about the zone of inhibition at 20000 µg/mL (Geotrichum candidum) of the same compound?
**A.** 10 mm

**Q.** And the zone of inhibition at 20000 µg/mL [1]?
**A.** 0 mm

**Q.** And the zone of inhibition at 20000 µg/mL (Fusarium oxysporum)?
**A.** 0 mm

**Q.** What about the zone of inhibition at 20000 µg/mL (Aspergillus flavus [2]) of the same compound?
**A.** 16 mm

**Q.** What about the zone of inhibition at 20000 µg/mL (Trichophyton rubrum [3]) of the same compound?
**A.** 30 mm

**Q.** And the zone of inhibition at 20000 µg/mL (Candida albicans)?
**A.** 0 mm

**Q.** What about the zone of inhibition at 20000 µg/mL (Micrococcus luteus) of the same compound?
**A.** 0 mm

**Q.** And the zone of inhibition at 20000 µg/mL (Serratia marcescens)?
**A.** 0 mm

**Q.** And the zone of inhibition at 20000 µg/mL (Pseudomonas aeruginosa)?
**A.** 0 mm

**Q.** And the zone of inhibition at 20000 µg/mL (Escherichia coli)?
**A.** 8 mm

**Q.** And the zone of inhibition at 20000 µg/mL (Bacillus cereus)?
**A.** 0 mm

**Q.** And the zone of inhibition at 20000 µg/mL (Staphylococcus aureus)?
**A.** 10 mm
